Bioassay records (PubChem BioAssay)
MrgX1 agonist: agonists of human MrgX1 receptor | hit rate 0.44% among 310,000 | MrgX1-HEK293 cells, Fluo-4 calcium fluorescence, agonist mode; hits give high values | AID 588627 | Q96LB2 | B-score at 10 µM;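 active = calcium response B-score plate-corrected fluorescence ratio at least 3 library SD, with starting fluorescence B-score inside 5 SD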
Target sequence (Q96LB2 whole entry, looked up): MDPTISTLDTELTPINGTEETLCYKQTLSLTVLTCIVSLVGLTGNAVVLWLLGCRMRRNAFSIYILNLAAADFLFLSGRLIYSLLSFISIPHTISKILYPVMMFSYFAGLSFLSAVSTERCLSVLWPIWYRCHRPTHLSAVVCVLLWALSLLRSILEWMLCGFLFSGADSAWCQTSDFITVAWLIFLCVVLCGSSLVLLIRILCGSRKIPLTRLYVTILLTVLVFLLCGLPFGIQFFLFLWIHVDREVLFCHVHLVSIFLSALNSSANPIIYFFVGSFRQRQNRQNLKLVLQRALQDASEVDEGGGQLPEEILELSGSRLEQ
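Test system: HEK293 cells stably expressing human MrgX1 receptor; amount: 15,000 cells per well; doses: compound delivered in addition one of three; times: overnight plating before 1 h dye loading; detection: Fluo-4 NW calcium-flux fluorescence, kinetic read; read-out basis: B-scored fluorescence response ratio; controls: positive and negative controls per plate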
RGS4 act: potentiators or activators of RGS4; HEK293 M3R/inducible RGS4, carbachol calcium flux Fluo4; hits give low values; B-score at 10 µM; hit rate 0.92% among 310,000;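 active = B-score of the integrated calcium signal more than 4 SD below the library mean, with starting fluorescence not abnormally high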;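 also: negative B-score means reduced calcium response which marks RGS4 activation or potentiation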
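test system = M3R-expressing HEK293 line, RGS4 induced by doxycycline | probe or stimulus = carbachol at ECmax as muscarinic agonist stimulus | timing = dye loading 30 min 37 °C, buffer rest 30 min RT | signal = calcium dye Fluo4 fluorescence | evaluation = B score from integrated fluorescence ratio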
RGS4 block: inhibitors of human RGS4 | HEK293 M3R/RGS4 inducible, Fluo-4 calcium flux; hits give high values; triggered by carbachol at its EC20 | B-score at 10 µM | hit rate 0.45% among 310,000 | AID 463165;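 active = B-score, a plate-corrected calcium signal, over three deviations above library mean, with baseline fluorescence within five deviations of library mean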;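 also: RGS4 expression induced by doxycycline in cells with stable M3 receptor; B-score is computed from the integrated fluorescence ratio over baseline after carbachol; higher B-score means a larger calcium signal and so more RGS4 inhibition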
Target sequence (P49798 whole entry, looked up): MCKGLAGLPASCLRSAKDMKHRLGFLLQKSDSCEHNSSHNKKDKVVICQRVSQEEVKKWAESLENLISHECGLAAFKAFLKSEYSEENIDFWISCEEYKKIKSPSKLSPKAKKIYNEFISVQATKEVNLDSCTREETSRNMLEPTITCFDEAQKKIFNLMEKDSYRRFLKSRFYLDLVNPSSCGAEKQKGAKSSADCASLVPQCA
MrgX1 antag: blocks BAM8-22 activation of human MrgX1 receptor. MRGX1-HEK293 calcium flux, Fluo-4, BAM8-22 antagonism; hits give low values. B-score at 10 µM. hit rate 1.3% among 310,000. AID 588676;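 active = calcium-response B-score plate-corrected more than 3 library SD below zero, starting fluorescence within 5 deviations, no agonist response on first addition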;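 also: peak minus trough fluorescence over baseline after final BAM8-22 challenge near maximal dose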
MrgX1 PAM: allosterically activates human MrgX1 receptor signaling | Q96LB2 | MrgX1-HEK293, Fluo-4 calcium flux, FDSS; hits give high values | B-score at 10 µM | hit rate 0.63% among 310,000 | AID 588675;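 active = plate-corrected calcium response at least 3 library SD above typical, normal starting fluorescence, not activating the receptor alone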;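 also: compound read alongside a low EC10 to EC30 dose of BAM8-22 agonist; peak minus trough fluorescence over baseline measured at the second addition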
MrgX1 PAM conf: confirmation of human MrgX1 receptor positive allosteric modulators; shares compounds with MrgX1 PAM; MrgX1-HEK293, Fluo-4 calcium fluorescence, FDSS; AID 602413; activation (ratio percentage), % at 10 µM; hit rate 13% among 1,200;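 active = ratio at least 3 SD above the weak peptide control, stable starting fluorescence, no direct agonism earlier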;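 also: compound followed by low BAM8-22 agonist challenge near EC20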
MrgX1 antag conf: confirmation of human MrgX1 receptor antagonists | shares compounds with MrgX1 antag | hit rate 19% among 2,300 | MrgX1-HEK293, BAM8-22 calcium flux, Fluo-4; hits give low values | remaining BAM8-22 calcium response % of control (hits give low values), % at 10 µM | AID 602420;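 active = remaining agonist calcium response no higher than 100% minus 3 SD of agonist-only control wells, with starting fluorescence near control levels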;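 also: agonist BAM8-22 given at a near maximal EC90 to ECmax level; peak minus minimum fluorescence divided by baseline after agonist addition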
HEK293 Ca flux: counter-screen for MrgX1 antagonists: effect in parental HEK293 cells. Fluo-4 calcium fluorescence, FDSS. hit rate 2% among 4,000. shares compounds with MrgX1 antag. fluorescence ratio F(max-min)/F0 at 10 µM;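 active = duplicate-averaged calcium fluorescence ratio at least three times the standard deviation of buffer wells, a nonspecific response in parental cells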
HEK293 Ca counter: activity in parental HEK293 cells without MrgX1; shares compounds with MrgX1 antag; AID 624114; fluorescence ratio F(max-min)/F0 at 10 µM; parental HEK293 calcium flux, Fluo-4 fluorescence ratio; hits give high values; hit rate 0.4% among 4,000;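 active = calcium fluorescence ratio, averaged over duplicates, at least 3 SD of the buffer-well ratio, meaning a nonspecific response in receptor-free cells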;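 also: untransfected parental HEK293 lacking MrgX1 used as counterscreen for MrgX1 allosteric activators; fluorescence change taken during the second addition on a kinetic imager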
HEK293 Ca cntr2: activity in parental HEK293 cells lacking MrgX1 receptor. hit rate 8.7% among 4,000. fluorescence ratio F(max-min)/F0 at 10 µM. AID 624115. shares compounds with MrgX1 antag. Fluo-4 calcium fluorescence (FDSS); hits give high values;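 active = calcium fluorescence ratio at least three times the spread of buffer wells, meaning a non-specific response in parental cells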
The depositor's hits bear a star; i = inactive; nt = no result shown. Rows were chosen to be rich in hits. Some 3.5% of all compounds tested hit in one or more screens of this group.

SMILES | MrgX1 agonist | RGS4 act | RGS4 block | MrgX1 antag | MrgX1 PAM | MrgX1 PAM conf | HEK293 Ca flux | HEK293 Ca counter | HEK293 Ca cntr2 | others
Cc1ccc(C)c(N2CCN(C(=O)c3csc(C)c3C)CC2)c1 | i | i | i | i | 6.9* | i | i | i | i
NCCSC1CC(=O)N(c2ccc(Cl)c(Cl)c2)C1=O (centres undefined) | i | i | i | i | i | nt | nt | nt | nt
COc1ccc(OCC(=O)N2CCc3c([nH]c4ccccc34)C2c2ccccn2)cc1 (centres undefined) | i | i | i | -6.4* | i | nt | i | i | i | MrgX1 antag conf=i
O=C(Nc1ccc([N+](=O)[O-])cc1)Nc1ccc(OC(F)F)c(Cl)c1 | i | nt | nt | i | i | nt | nt | nt | nt
CC(NC(=O)c1ccc(N)cc1)c1ccccc1 (centres undefined) | i | i | i | i | 7.4* | i | i | i | i
CC(C)OCCCNC(=O)c1cccc(NC(=O)c2ccccc2)c1 | i | i | i | i | i | nt | nt | nt | nt
Cc1c(C)n2c(SCC(=O)NCc3ccc4c(c3)OCO4)nnc2[nH]c1=O | i | i | i | i | i | nt | nt | nt | nt
O=C(O)c1cccc(CSc2ncn[nH]2)c1 | i | i | i | i | i | nt | nt | nt | nt
COc1ccc(C(=O)Nc2scc(-c3ccc(Cl)cc3Cl)c2C(N)=O)cc1 | i | i | i | i | 27* | 20%* | i | i | i
O=C1COc2ccc(S(=O)(=O)Nc3ccc4c(c3)OCO4)cc2N1 | i | i | i | i | i | nt | nt | nt | nt
c1ccc2[nH]c(CN3CCN(c4ncnc5c4oc4ccccc45)CC3)nc2c1 | i | nt | nt | -6.4* | i | nt | i | i | i | MrgX1 antag conf=i
O=C1N=C(N2CCCC2C(=O)O)S/C1=C\c1ccco1 (centres undefined) | i | i | i | i | i | nt | nt | nt | nt
CNc1cccc2c1C(=O)c1ccccc1C2=O | i | i | i | i | i | nt | nt | nt | nt
CCC(C(=O)N1CCN(c2ncccn2)CC1)c1ccccc1 (centres undefined) | i | i | i | -4.6* | i | nt | i | i | i | MrgX1 antag conf=i
CC1CCN(S(=O)(=O)c2ccc3c(c2)NC(=O)CS3)CC1 | i | i | i | i | i | nt | nt | nt | nt
COc1ccc(-c2csc(NC(=O)c3ccccc3NS(=O)(=O)c3ccc(C)cc3)n2)cc1 | i | i | i | -9* | i | nt | i | i | i | MrgX1 antag conf=61%*
Cc1ccc(C)c(NC(=O)c2ccc[n+](Cc3ccc([N+](=O)[O-])cc3)c2)c1 | i | i | i | i | i | nt | nt | nt | nt
COc1ccc(Oc2nc(C)nc3c2oc2ccccc23)cc1 | i | i | i | i | 14* | 27%* | i | i | i
O=C(Nc1cccc(F)c1)OC(CN1CCCCC1)C(F)(F)F (centres undefined) | i | i | i | i | 7.2* | i | i | i | i
CC12COC3(C(=O)Nc4ccc(F)cc4)CC1CCC32C (centres undefined) | i | i | i | i | 11* | i | i | i | i
O=C(COc1ccccc1)Nc1ccccc1N1CCN(c2ccccc2)CC1 | i | i | i | i | 13* | i | i | i | i
Cc1ccccc1CNS(=O)(=O)c1ccc2c(c1)OCCO2 | i | i | i | -4.7* | i | nt | i | i | i | MrgX1 antag conf=i
Cc1ccc(-c2cc(-c3ccccc3)nc(N/N=C/c3cccnc3)n2)cc1 | i | i | i | i | i | nt | nt | nt | nt
CC(C)(C)c1csc(SCC(=O)Nc2ccc(Cl)cn2)n1 | i | i | i | i | 19* | 5.1%* | i | i | i
COc1ccc(/C=N/OCC(=O)Nc2nc3ccccc3s2)cc1 | i | i | i | i | i | nt | nt | nt | nt
SMILES | MrgX1 agonist | RGS4 act | RGS4 block | MrgX1 antag | MrgX1 PAM | MrgX1 PAM conf | HEK293 Ca flux | HEK293 Ca counter | HEK293 Ca cntr2 | others
O=C(O)CCN1C(=O)c2ccc(NC(=O)CCc3ccccc3)cc2C1=O | i | i | i | i | i | nt | nt | nt | nt
COc1ccc(N2C(=O)C3CCCN3C2=O)cc1 (centres undefined) | i | i | i | i | 10* | i | i | i | i
CC(Oc1ccc2c(c1)c1ccnc3c4ccccc4c(=O)n2c13)C(=O)NCCN1CCOCC1 (centres undefined) | i | i | i | i | i | nt | nt | nt | nt
COc1cccc(C(=O)Nc2ccccc2C(=O)NCC2CCCO2)c1 (centres undefined) | i | i | i | i | i | nt | nt | nt | nt
CCn1c(-c2ccc(N)cc2)nc2ccccc21 | i | i | i | i | i | nt | nt | nt | nt
CCc1sc(NC(C)=O)nc1-c1ccccc1 | i | i | i | i | i | nt | nt | nt | nt
C=C(C)CNC(=S)Nc1cccc(S(=O)(=O)NC2=NCCC2)c1 | i | i | i | i | 11* | i | i | i | i
CCOC(=O)C1=C(C)N(CCCC(=O)O)C(=O)NC1c1ccccc1OC(=O)c1cccs1 (centres undefined) | i | i | i | i | i | nt | nt | nt | nt
CN1CCN(C(=S)C(=O)Nc2ccc(Br)cc2)CC1 | i | i | i | i | 11* | i | i | i | i
COc1cc(NC(=O)COc2ccc(C)c(C)c2)ccc1NC(=O)c1ccco1 | i | i | i | i | i | nt | nt | nt | nt
COc1ccccc1NC(=O)c1ccccc1NS(C)(=O)=O | i | i | i | i | 11* | i | i | i | i
CCOC(=O)c1c(C)nc2c(c1-c1ccccc1)C(=O)c1ccccc1-2 | i | i | i | i | 9.3* | i | i | i | i
Cc1ccc(NC(=O)c2ccc(NS(=O)(=O)c3c(C)noc3C)cc2)cc1C | i | i | i | i | 13* | 2.3%* | i | i | i
COc1ccccc1NC(=O)c1ccccc1NS(=O)(=O)c1cccs1 | i | i | i | i | 54* | 29%* | i | i | i
